# Screening results as filed in PubChem BioAssay.
# A1 inh: inhibitors of the anti-apoptotic protein A1, read as caspase activation. actives 0.066% (n = 330,000). caspase activation, % (concentration not given with the values). MEF A1-2A-BIM cells, Caspase-Glo 3/7 luminescence, 3 h; percent of clofoctol response, vehicle zero;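 active means over half of replicate activation scores above 10%, or exactly half above 10 with the replicate mean above 10; inconclusive means replicate mean below 10 yet half the replicates above 10; inactive means over half of replicates below 10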
# UPR XBP1 act: adaptive UPR (XBP1) activation; CHO-XBP1 luciferase reporter, IRE1-XBP1 UPR activation, luminescence; percent of tunicamycin response, DMSO as zero; activation, % at 20 µM; actives 0.33% (n = 330,000); AID 463104;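 active means versus positive control, 20 µM dose yields 30% or more activation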;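 further: 100% = tunicamycin at 10 µg/mL and 0% = DMSO only wells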
#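 Test system: CHO-XBP1 luciferase reporter cells | Buffer or medium: Serum-containing F12 medium, 10% FBS | Schedule: 6 h compound exposure at 37 °C, 5% CO2 | Detection: Steady-Glo luciferase glow luminescence, 10 min after reagent addition | Read-out basis: Activation, % of tunicamycin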
# CHOP inhibitor: CHOP inhibition in unfolded protein response; AID 2732; inhibition, % at 10 µM; CHO-K1 CHOP-promoter luciferase, tunicamycin-induced, 15-18 h; actives 3.8% (n = 220,000);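 active means compounds that reduced the stress-induced luciferase reporter signal by more than about 70% of percent inhibition, limit read from the data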;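 further: 0% = tunicamycin plus vehicle and 100% = wells without tunicamycin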
# UPR CHOP act: apoptotic UPR (CHOP) activation; activation, % at 10 µM; actives 0.34% (n = 330,000); CHO-CHOP luciferase reporter, luminescence; percent of tunicamycin response over DMSO baseline;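 active means at 10 µM dose, activation of 40% or more, normalized to positive control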;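 further: 100% = tunicamycin at 10 µg/mL and 0% = DMSO alone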
#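 System: CHO-CHOP luciferase reporter cell line; amount: 500 cells/well; buffer or medium: F12 medium containing 10% fetal bovine serum; incubation: 6 h compound exposure at 37 °C after overnight seeding; measured by: luciferase luminescence after 10 min with Steady-Glo reagent; evaluation: % reporter activation, DMSO baseline versus tunicamycin full activation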
# * marks the source's active call; other numbers are inactive results; ? = inconclusive; / = no result given. The full list was thinned out, with hits kept by preference.
SMILES,A1 inh,UPR XBP1 act,CHOP inhibitor,UPR CHOP act
Cc1ccccc1Cn1c(=O)n(CCC(=O)NCc2ccc3c(c2)OCO3)c(=O)c2ccccc21,1,-2,87*,1
CCN(CC)C(=O)N1c2ccccc2CC(N(CC)CC)c2ccccc21 (stereo not drawn),1,-3,85*,0
COC(=O)[C@@]1(Cc2ccc(OC)cc2)[C@H]2c3cc(C(=O)N(C)C)n(Cc4c(CO)[nH]cc(C)c4=O)c3C[C@H]2CN1C(=O)c1ccccc1,0,2,/,2
Cc1nnc(SCc2nnc(-c3ccccc3)o2)n(N)c1=O,0,-2,32,2
N#Cc1cc2c(nc1SC1CC(=O)N(c3ccccc3)C1=O)CCC2 (stereo not drawn),-3,/,84*,/
COc1ccccc1N1CCN(C(c2cc3cc(C)ccc3[nH]c2=O)c2nnnn2C2CCCC2)CC1 (stereo not drawn),0,3,91*,2
S=C(Nc1ccc(Nc2ccccc2)cc1)NC1CCCCCC1,0,0,80*,3
O=C(COC(=O)c1cccc(S(=O)(=O)N2CCOCC2)c1)Nc1ccc(Cl)cn1,0,-1,/,-1
C=CCn1c(SCC(=O)NCCCC)nc2scc(-c3ccco3)c2c1=O,0,-1,93*,-1
Cc1cc(Nc2ccccc2)n(-c2ccccc2)n1,1,2,30,-2
Cc1ccc(N2CCN(CC3CC=CCC3)CC2)cc1 (stereo not drawn),0,1,34,-2
CCc1c(C)sc(NC(=O)c2cc(-c3cc(OC)ccc3OC)on2)c1C#N,-1,18,86*,4
CCSc1nc(C2CC2)cc(-c2cccs2)c1C#N,0,-1,37,-1
Cc1ccc(C)c(N2CCN(C(=O)c3ccccc3Br)CC2)c1,2,-2,87*,-1
CC1=CCC[C@H]2[C@H](C1)C(=O)C[C@@H](C)[C@]2(C)CC/C(=C/CO)CO,/,9,/,0
O=C(N1CCCCC1)N1CCN(S(=O)(=O)c2ccccc2)CC1,-1,1,/,1
O=C1CN(C(=O)COC(=O)CCS(=O)(=O)c2ccccc2Cl)c2ccccc2N1,1,0,/,4
CCOc1ccccc1NC(=O)Cn1nnc(-c2ccc(OCC)c(OCC)c2)n1,-1,-3,87*,-3
O=c1oc(Nc2cccc(Cl)c2)nc2ccccc12,-9,10,-32,3
CCn1c(C)cc(/C=C2\SC(=O)N(CC(=O)Nc3ccc(C)c(C)c3)C2=O)c1C,0,0,93*,2
O=C(COC(=O)CNS(=O)(=O)c1c(Cl)cccc1Cl)Nc1ccccc1Sc1ccccc1,0,1,45,-1
COc1cccc(-c2csc(N3CCN(C(=S)Nc4ccc(Cl)cc4)CC3)n2)c1,0,-1,71*,1
N#C/C(=C\c1ccc(O)c(O)c1)C(=O)NCCCc1ccccc1,1,5,-3,151*
O=C(CN(CCc1ccccc1)S(=O)(=O)c1ccc(Cl)cc1)N/N=C/c1ccc2c(c1)OCO2,0,-3,77*,1
COc1ccc(NCC(=O)N/N=C(\C)c2cc3ccccc3o2)cc1,-1,-1,32,1
SMILES,A1 inh,UPR XBP1 act,CHOP inhibitor,UPR CHOP act
O=C(CSc1nccn1-c1ccccc1)Nc1ccc2c(c1)OCO2,0,2,-7,1
COc1ccc(OCc2cccc(C(=O)NN)c2)cc1,-2,-8,72*,-8
CCC(C)(C)n1nnnc1C(c1cc2cccc(C)c2[nH]c1=O)N1CCN(C(=O)c2ccco2)CC1 (stereo not drawn),0,0,-18,0
Cc1ccsc1/C=C/C1=Cc2c(sc(NC(=O)CSc3n[nH]c(N)n3)c2C#N)C(C)(C)C1,-1,1,-27,1
Cc1c(CNCc2cccs2)c(C(=O)O)c(C)n1Cc1ccccc1,2,-6,4,1
Cc1ccc2cc3cc(C(=O)N4CCN(C(=O)c5ccco5)CC4)sc3nc2c1,-1,-5,3,4
CCOc1cc(/C=N/NC(=O)C(N)=O)cc(Br)c1O,0,-2,22,-2
CCCCNC(=O)C(C1CCCCC1)N(CCN(C)C)C(=O)CCCN1C(=O)NC(c2ccc(-c3ccccc3)cc2)C(C(=O)OCc2ccccc2)=C1C (stereo not drawn),/,41*,/,30
COc1ccc(-n2sc3c(c2=S)-c2cc(OC)ccc2NC3(C)C)cc1,-1,1,91*,0
O=[N+]([O-])c1cccc(-c2nnc(-c3ccc4c(c3)OCO4)o2)c1,-5,2,-28,2
CCOC(=O)c1cc2c(ccn2C)n1CC(=O)N1CCC(Cc2ccccc2)CC1,0,1,71*,-2
O=C(COC(=O)CCc1nc2ccccc2c(=O)[nH]1)NC(=O)NC1CCCC1,0,-5,13,0
Cc1cccnc1NC(=O)c1c(O)c2cccc3c2n(c1=O)CCC3,1,1,80*,-1
COc1ccccc1NC(=O)C(C)OC(=O)CCCc1c[nH]c2ccccc12 (stereo not drawn),-1,-7,/,0
Cc1cc(C)c2c(c1)/C(=N/NS(=O)(=O)c1ccccc1)CCC2,0,-2,17,1
CCCC(=O)N(C1CC(C)C(C#N)(C#N)C1(C#N)C#N)N(C)C (stereo not drawn),2,-10,-80,-7
O=S(=O)(NC12CC3CC(CC(C3)C1)C2)c1ccc(F)cc1,1,0,72*,-2
CCOC(=O)c1cc(CC)sc1NC(=O)Cc1ccsc1,-1,-3,75*,-2
Cc1cc(C)nc(Nc2n[nH]c(COc3ccc4ccccc4c3)n2)n1,0,-3,87*,-1
CCN(CC)S(=O)(=O)c1ccc(C)c(NC(=S)N2CCN(c3ccccn3)CC2)c1,0,-6,/,-1
CC(=O)c1ccc(OCc2ccccc2)c(C)c1O,1,1,42,4
CCC(=O)N1CCN(c2ccccc2NC(=O)COc2cc(C)ccc2C(C)C)CC1,0,-1,77*,3
CC(=O)N1C(=S)NC(=O)/C1=C1/C(=O)N(CC(=O)Nc2cccc(C)c2)c2ccccc21,0,-2,47,1
Cc1ccccc1OCC(=O)NC(=S)Nc1ccc(S(=O)(=O)NC2CCCCC2)cc1,0,-4,77*,-2
Cc1nc(SCc2nc3c([N+](=O)[O-])cccc3[nH]2)c2oc3ccccc3c2n1,17*,11,/,3
SMILES,A1 inh,UPR XBP1 act,CHOP inhibitor,UPR CHOP act
O=C(Nc1ccc(OCC(F)(F)C(F)F)c(C(F)(F)F)c1)c1ccccc1O,?,6,108*,16
CCCCCCCCNC(=O)/C(C#N)=C/c1ccc2c(c1)OCCO2,1,3,23,-2
CCCCCCCc1c(C)nc(N2CCOCC2)[nH]c1=O,-1,-2,72*,-1
COc1ccc(Cc2nnc(-c3cccc(C)c3)o2)cc1OC,0,4,9,1
COC(=O)c1ccc(NC(=S)N2CCN(Cc3cccc(C)c3)CC2)cc1,1,1,89*,-2
Cc1cccc(NC(=S)N/N=C/c2c[nH]c3ccccc23)c1,-1,-1,91*,2
